Results: ChEMBL document CHEMBL5257021 (J Med Chem, 2016)
Activity calls are given as the source filed them. No cut-off for these calls is given here.

Key:
[1] = test system: MDA-MB-468; assay: Cytotoxicity against human MDA-MB-468 cells expressing Y1R assessed as reduction in cell viability at 10 uM treated for 8 hrs followed by culturing in proliferation medium for 72 hrs in presence of 10 equiv hY1R agonist, [F7,P34]-NPY by resazurin assay; format: functional, cell-based; conditions: time 80.0 hrs
Procedure, shortened: (§1)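 Breast cancer cells were exposed for 8 h at 37 °C in FCS-free medium to toxic agent together with 10 equiv of hY1R agonist [F7,P34]-NPY. Cells were then washed twice and grown 72 h in culture medium. Medium-treated cells with or without agonist were set at 100% and ethanol-treated cells at 0%. Triplicate, ≥2 independent experiments.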

[2] = test system: T47D (Homo sapiens); assay: Cytotoxicity against human T47D cells expressing Y1R assessed as reduction in cell viability treated for 8 hrs followed by culturing in proliferation medium for 72 hrs by resazurin assay
[3] = test system: T-47D (Homo sapiens); assay: as above
[4] = Cytotoxicity against human HEK293 cells assessed as cell viability at >= 1 uM treated for 8 hrs followed by culturing in proliferation medium for 72 hrs by resazurin assay; format: toxicity, cell-based; conditions: read-out: Activity
Procedure, shortened: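 Seeding was 6000/well for MDA-MB-231, 10000 for T-47D, and 8000 for MDA-MB-468 and HEK293. After 24 h, cells got compound at 50 to 0.01 μM in FCS-free medium for 8 h at 37 °C, were washed twice, then kept 72 h in culture medium. Resazurin 10% (v/v) was added for 2 h at 37 °C and resorufin fluorescence read (ex 550/em 595 nm). Medium-only cells were set at 100% and 70% ethanol-treated cells at 0%.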

[5] = test system: MDA-MB-231; assay: Cytotoxicity against human MDA-MB-231 cells expressing Y1R assessed as reduction in cell viability treated for 8 hrs followed by culturing in proliferation medium for 72 hrs by resazurin assay
[6] = test system: T47D; assay: Cytotoxicity against human T47D cells expressing Y1R assessed as reduction in cell viability at 5 uM treated for 8 hrs followed by culturing in proliferation medium for 72 hrs in presence of 10 equiv hY1R agonist, [F7,P34]-NPY by resazurin assay; format: functional, cell-based; conditions: time 80.0 hrs
Procedure, shortened: as §1, with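 “medium. Viability was read by resazurin (10% v/v, 2 h, ex 550/em 595 nm).” for “medium.”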

[7] = test system: MDA-MB-231; assay: Cytotoxicity against human MDA-MB-231 cells expressing Y1R assessed as reduction in cell viability at 25 uM treated for 8 hrs followed by culturing in proliferation medium for 72 hrs in presence of 10 equiv hY1R agonist, [F7,P34]-NPY by resazurin assay; format: functional, cell-based; conditions: time 80.0 hrs; procedure, shortened: as §1
[8] = test system: MDA-MB-468; assay: Cytotoxicity against human MDA-MB-468 cells expressing Y1R assessed as reduction in cell viability treated for 8 hrs followed by culturing in proliferation medium for 72 hrs by resazurin assay; format: functional, cell-based

## CN(Cc1cnc2nc(N)nc(N)c2n1)c1ccc(C(=O)N[C@@H](CCC(=O)O)C(=O)O)cc1 [METHOTREXATE]
[1]
  Activity: Active
[2]
  IC50: 500 nM
[3]
  IC50: 501 nM
[4]
  viability at 80 h, 1 µM: 65%
[5]; read-out: IC50
  IC50: 15000 nM
[5]; read-out: pIC50 (converted)
  IC50: 15800 nM
[6]
  Activity: Active
[7]
  Activity: Active
[8]; read-out: IC50
  IC50: 200 nM
[8]; read-out: pIC50 (converted)
  IC50: 200 nM
